Experiments:
Adenosine receptor A2a [1] = target: T1, Adenosine receptor A2a (Homo sapiens, UniProt P29274); assay: Displacement of [3H]MSX-2 from recombinant human A2A adenosine receptor expressed in CHO cell membranes measured after 30 mins in presence of adenosine deaminase by liquid scintillation counting method
Method in brief: (§1)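 Competition binding on membranes of cells recombinantly expressing the human receptor (CHO or HEK cells), with tritiated radioligand per subtype: [3H]PSB-603 for A2B, [3H]MSX-2 for A2A, [3H]CCPA for A1, [3H]PSB-11 for A3. Ki ± SEM from n = 3, some from extrapolated curves. Weak binders are reported as % inhibition of radioligand binding at 1 μM.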

[2] = target: T2, Adenosine receptor A1 (Homo sapiens) (UniProt P30542); assay: Displacement of [3H]CCPA from recombinant human A1 adenosine receptor expressed in CHO cell membranes at 1 uM measured after 90 mins in presence of adenosine deaminase by liquid scintillation counting method relative to control
T2 sequence (whole entry): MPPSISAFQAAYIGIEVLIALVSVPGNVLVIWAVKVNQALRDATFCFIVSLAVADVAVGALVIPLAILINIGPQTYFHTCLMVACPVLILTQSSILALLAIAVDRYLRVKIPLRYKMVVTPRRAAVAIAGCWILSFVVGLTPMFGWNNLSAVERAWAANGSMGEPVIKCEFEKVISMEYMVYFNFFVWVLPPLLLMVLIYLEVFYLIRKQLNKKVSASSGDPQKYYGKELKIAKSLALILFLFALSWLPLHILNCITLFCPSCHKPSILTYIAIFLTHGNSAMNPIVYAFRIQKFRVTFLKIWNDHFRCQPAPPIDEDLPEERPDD
Method in brief: (§2)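 Single-point competition binding at human AR subtype membranes, each against its own tritiated radioligand. The test compound is given at 1 μM, and the result is reported as percent inhibition of radioligand binding. The radioligand-specific footnotes give n = 3.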

Adenosine receptor A2a [3] = target: T1, Adenosine receptor A2a; assay: Displacement of [3H]MSX-2 from recombinant human A2A adenosine receptor expressed in CHO cell membranes at 1 uM measured after 30 mins in presence of adenosine deaminase by liquid scintillation counting method relative to control; method in brief: as §2
Adenosine receptor A1 [4] = target: T3, Adenosine receptor A1 (Homo sapiens, UniProt P30542); assay: Displacement of [3H]CCPA from recombinant human A1 adenosine receptor expressed in CHO cell membranes measured after 90 mins in presence of adenosine deaminase by liquid scintillation counting method; method in brief: as §1
T3 sequence (P30542 whole entry): T2 sequence (whole entry)

Homo sapiens [5] = organism: Homo sapiens; assay: Selectivity index, ratio of Ki for displacement of [3H]MSX-2 from recombinant human A2A adenosine receptor expressed in CHO cell membranes to Ki for displacement of [3H]PSB-603 from recombinant human A2B adenosine receptor expressed in CHO cell membranes
Adenosine receptor A2b [6] = target: T4, Adenosine receptor A2b (Homo sapiens, UniProt P29275); assay: Displacement of [3H]PSB-603 from recombinant human A2B adenosine receptor expressed in CHO cell membranes measured after 75 mins in presence of adenosine deaminase by liquid scintillation counting method; method in brief: as §1
T4 sequence (P29275 whole entry): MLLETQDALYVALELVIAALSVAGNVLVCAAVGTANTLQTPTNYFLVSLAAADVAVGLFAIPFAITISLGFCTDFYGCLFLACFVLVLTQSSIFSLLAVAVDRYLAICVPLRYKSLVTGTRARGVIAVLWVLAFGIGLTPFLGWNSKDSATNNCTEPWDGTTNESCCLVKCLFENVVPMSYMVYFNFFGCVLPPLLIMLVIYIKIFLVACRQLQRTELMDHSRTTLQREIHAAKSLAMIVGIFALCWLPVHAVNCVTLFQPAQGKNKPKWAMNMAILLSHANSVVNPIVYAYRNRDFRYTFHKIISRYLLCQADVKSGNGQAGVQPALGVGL

Adenosine receptor A3 [7] = target: T5, Adenosine receptor A3 (Homo sapiens, UniProt P0DMS8); assay: Displacement of [3H]PSB-11 from recombinant human A3 adenosine receptor expressed in CHO cell membranes measured after 45 mins in presence of adenosine deaminase by liquid scintillation counting method; method in brief: as §1
T5 sequence (P0DMS8 whole entry): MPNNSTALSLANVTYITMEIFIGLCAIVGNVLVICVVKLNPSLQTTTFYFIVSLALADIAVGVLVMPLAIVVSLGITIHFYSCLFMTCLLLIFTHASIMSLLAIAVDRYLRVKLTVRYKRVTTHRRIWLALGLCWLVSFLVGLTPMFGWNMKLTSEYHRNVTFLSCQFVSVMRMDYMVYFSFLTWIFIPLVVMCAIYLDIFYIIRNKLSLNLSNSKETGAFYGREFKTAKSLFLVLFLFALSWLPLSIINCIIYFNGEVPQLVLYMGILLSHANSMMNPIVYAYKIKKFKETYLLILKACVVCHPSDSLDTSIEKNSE

Homo sapiens [8] = organism: Homo sapiens; assay: Selectivity index, ratio of Ki for displacement of [3H]CCPA from recombinant human A1 adenosine receptor expressed in CHO cell membranes to Ki for displacement of [3H]PSB-603 from recombinant human A2B adenosine receptor expressed in CHO cell membranes
Homo sapiens [9] = organism: Homo sapiens; assay: Selectivity index, ratio of Ki for displacement of [3H]PSB-11 from recombinant human A3 adenosine receptor expressed in CHO cell membranes to Ki for displacement of [3H]PSB-603 from recombinant human A2B adenosine receptor expressed in CHO cell membranes
[10] = target: T6, Adenosine receptor A3 (Homo sapiens) (UniProt P0DMS8); assay: Displacement of [3H]PSB-11 from recombinant human A3 adenosine receptor expressed in CHO cell membranes at 1 uM measured after 45 mins in presence of adenosine deaminase by liquid scintillation counting method relative to control; method in brief: as §2
T6 sequence (whole entry): T5 sequence (P0DMS8 whole entry)

[11] = target: T7, Adenosine receptor A2b (Homo sapiens) (UniProt P29275); assay: Competitive antagonist activity at recombinant human A2B adenosine receptor expressed in CHO cells assessed as reduction in NECA-induced […] cAMP accumulation preincubated for 10 mins followed by NECA stimulation for 15 mins […] and measured after 15 mins; type: functional, cell-based
T7 sequence (whole entry): T4 sequence (P29275 whole entry)

[12] = Selectivity ratio of Ki for displacement of [3H]PSB-603 from recombinant mouse A2B adenosine receptor expressed in CHO cell membranes to Ki for displacement of [3H]PSB-603 from recombinant human A2B adenosine receptor expressed in CHO cell membranes
[13] = target: T8, Adenosine receptor A3 (Mus musculus) (UniProt Q61618); assay: Displacement of [3H]NECA from recombinant mouse A3 adenosine receptor expressed in CHO cell membranes at 1 uM measured after 180 mins in presence of adenosine deaminase by liquid scintillation counting method relative to control
T8 sequence (whole entry): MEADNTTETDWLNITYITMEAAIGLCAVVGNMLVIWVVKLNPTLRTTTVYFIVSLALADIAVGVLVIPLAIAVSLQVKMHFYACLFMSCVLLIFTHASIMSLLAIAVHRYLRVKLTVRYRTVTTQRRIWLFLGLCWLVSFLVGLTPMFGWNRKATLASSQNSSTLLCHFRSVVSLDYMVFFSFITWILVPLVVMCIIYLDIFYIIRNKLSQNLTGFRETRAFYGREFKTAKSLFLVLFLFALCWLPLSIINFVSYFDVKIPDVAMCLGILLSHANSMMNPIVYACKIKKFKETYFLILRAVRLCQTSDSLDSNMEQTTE

Adenosine receptor A3 [14] = target: T9, Adenosine receptor A3 (Mus musculus, UniProt Q61618); assay: Displacement of [3H]NECA from recombinant mouse A3 adenosine receptor expressed in CHO cell membranes measured after 180 mins in presence of adenosine deaminase by liquid scintillation counting method
T9 sequence (Q61618 whole entry): T8 sequence (whole entry)

Adenosine receptor A2b [15] = target: T10, Adenosine receptor A2b (Mus musculus, UniProt Q60614); assay: Displacement of [3H]PSB-603 from recombinant mouse A2B adenosine receptor expressed in CHO cell membranes measured after 75 mins in presence of adenosine deaminase by liquid scintillation counting method
T10 sequence (Q60614 whole entry): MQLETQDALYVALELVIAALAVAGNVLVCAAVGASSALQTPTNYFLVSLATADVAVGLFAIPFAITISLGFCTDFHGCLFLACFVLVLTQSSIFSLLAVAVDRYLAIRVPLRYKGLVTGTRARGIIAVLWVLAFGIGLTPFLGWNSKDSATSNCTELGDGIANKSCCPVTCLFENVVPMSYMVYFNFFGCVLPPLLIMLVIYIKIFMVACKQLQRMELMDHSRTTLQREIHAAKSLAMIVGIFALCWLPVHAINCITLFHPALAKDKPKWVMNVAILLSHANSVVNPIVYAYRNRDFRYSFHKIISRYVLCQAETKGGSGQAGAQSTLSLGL

Mus musculus = organism: Mus musculus; assay: Selectivity ratio of Ki for displacement of [3H]CCPA from recombinant mouse A1 adenosine receptor expressed in CHO cell membranes to Ki for displacement of [3H]PSB-603 from recombinant mouse A2B adenosine receptor expressed in CHO cell membranes
Adenosine receptor A1 [16] = target: T11, Adenosine receptor A1 (Mus musculus, UniProt Q60612); assay: Displacement of [3H]CCPA from recombinant mouse A1 adenosine receptor expressed in CHO cell membranes measured after 90 mins in presence of adenosine deaminase by liquid scintillation counting method
T11 sequence (Q60612 whole entry): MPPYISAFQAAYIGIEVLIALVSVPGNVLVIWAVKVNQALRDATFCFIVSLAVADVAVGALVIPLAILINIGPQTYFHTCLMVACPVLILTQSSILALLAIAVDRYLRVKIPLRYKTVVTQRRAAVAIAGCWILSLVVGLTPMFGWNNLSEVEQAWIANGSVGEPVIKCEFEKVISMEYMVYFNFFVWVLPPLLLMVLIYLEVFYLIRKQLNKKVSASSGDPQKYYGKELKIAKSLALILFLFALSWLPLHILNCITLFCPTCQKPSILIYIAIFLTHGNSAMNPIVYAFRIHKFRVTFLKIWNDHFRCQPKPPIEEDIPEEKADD

T1 sequence (P29274 whole entry): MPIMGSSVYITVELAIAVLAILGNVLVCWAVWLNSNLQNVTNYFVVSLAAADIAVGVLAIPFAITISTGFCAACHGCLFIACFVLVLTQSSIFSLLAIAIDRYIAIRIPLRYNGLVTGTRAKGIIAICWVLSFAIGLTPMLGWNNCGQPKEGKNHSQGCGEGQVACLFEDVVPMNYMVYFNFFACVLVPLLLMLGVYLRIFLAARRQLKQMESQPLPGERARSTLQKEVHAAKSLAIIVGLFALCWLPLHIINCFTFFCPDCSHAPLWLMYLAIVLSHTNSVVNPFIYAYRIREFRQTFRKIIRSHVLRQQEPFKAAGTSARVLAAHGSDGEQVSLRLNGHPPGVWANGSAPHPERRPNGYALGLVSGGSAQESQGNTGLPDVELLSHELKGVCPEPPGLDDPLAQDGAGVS

| SMILES | Ki (Adenosine receptor A2a [1]) [nM] | inhibition [2] [%] | inhibition (Adenosine receptor A2a [3]) [%] | Ki (Adenosine receptor A1 [4]) [nM] | Ratio Ki (Homo sapiens [5]) | Ki (Adenosine receptor A2b [6]) [nM] | Ki (Adenosine receptor A3 [7]) [nM] | Ratio Ki (Homo sapiens [8]) | Ratio Ki (Homo sapiens [9]) | inhibition [10] [%] | Kb [11] [nM] | Ratio Ki [12] | inhibition [13] [%] | Ki (Adenosine receptor A3 [14]) [nM] | Ki (Adenosine receptor A2b [15]) [nM] | Ratio Ki (Mus musculus) | Ki (Adenosine receptor A1 [16]) [nM] |
| --- | --- | --- | --- | --- | --- | --- | --- | --- | --- | --- | --- | --- | --- | --- | --- | --- | --- |
| CCCn1c(=O)[nH]c2nc(-c3ccc(S(=O)(=O)N4CCN(c5ccc(OC)c(Cl)c5)CC4)cc3)[nH]c2c1=O | > 1000 | 23 | 31 | > 1000 | > 2840 | 0.352 | > 1000 | > 2840 | > 2840 | 1 |  |  |  |  |  |  |  |
| CCCn1c(=O)[nH]c2nc(-c3ccc(S(=O)(=O)N4CCN(c5ccccc5F)CC4)cc3)[nH]c2c1=O | > 1000 | 13 | 27 | > 1000 | > 310 | 3.22 | > 1000 | > 310 | > 310 | 9 |  |  |  |  |  |  |  |
| CCCn1c(=O)[nH]c2nc(-c3ccc(S(=O)(=O)N4CCN(c5cccc(Br)c5)CC4)cc3)[nH]c2c1=O | > 1000 | -1 | 24 | > 1000 | > 4270 | 0.234 | > 1000 | > 4270 | > 4270 | 27 |  |  |  |  |  |  |  |
| CCCn1c(=O)[nH]c2nc(-c3ccc(S(=O)(=O)N4CCN(c5ccc(C)cc5)CC4)cc3)[nH]c2c1=O | > 1000 | 12 | 34 | > 1000 | > 1420 | 0.706 | > 1000 | > 1420 | > 1420 | 25 |  |  |  |  |  |  |  |
| CCCn1c(=O)[nH]c2nc(-c3ccc(S(=O)(=O)N4CCN(Cc5ccc(Br)c(F)c5)CC4)cc3)[nH]c2c1=O | 403 |  |  | 326 |  | 0.473 | > 1000 | 690 |  | 27 |  |  |  |  |  |  |  |
| CCCn1c(=O)[nH]c2nc(-c3ccc(S(=O)(=O)N4CCN(c5ccc(OC)c(F)c5)CC4)cc3)[nH]c2c1=O | > 1000 | 34 | 30 | > 1000 | > 800 | 1.24 | > 1000 | > 800 | > 800 | 21 |  |  |  |  |  |  |  |
| CCCn1c(=O)[nH]c2nc(-c3ccc(S(=O)(=O)N4CCN(Cc5cccc(Br)c5)CC4)cc3)[nH]c2c1=O | 92.4 |  |  | 928 | 620 | 0.148 | > 1000 | 620 |  | 23 | 0.201 | 1.5 to 6 | 5 | > 1000 | 0.901 | > 120 | 107 |
| CCCn1c(=O)[nH]c2nc(-c3ccc(S(=O)(=O)N4CCN(c5ccc(Cl)cc5F)CC4)cc3)[nH]c2c1=O | > 1000 | 9 | 6 | > 1000 | > 500 | 1.91 | > 1000 | > 500 | > 500 | 14 |  |  |  |  |  |  |  |
| CCCn1c(=O)[nH]c2nc(-c3ccc(S(=O)(=O)N4CCN(Cc5ccc(C(=O)O)cc5)CC4)cc3)[nH]c2c1=O | 1160 | 12 |  | > 1000 | 10 | 96.7 | > 1000 | 10 | 10 | -7 |  |  |  |  |  |  |  |
| CCCn1c(=O)[nH]c2nc(-c3ccc(S(=O)(=O)N4CCN(c5ccc(I)cc5)CC4)cc3)[nH]c2c1=O | 2990 | 24 |  | > 1000 | > 6290 | 0.159 | > 1000 | > 6290 | > 6290 | 36 |  |  |  |  |  |  |  |
| CCCn1c(=O)[nH]c2nc(-c3ccc(S(=O)(=O)N4CCN(c5cccc(Cl)c5)CC4)cc3)[nH]c2c1=O | 1000 | 21 | 42 | > 1000 |  | 0.342 | 53.5 |  | 160 |  |  |  |  |  |  |  |  |
| CCCn1c(=O)[nH]c2nc(-c3ccc(S(=O)(=O)N4CCN(C(C)c5ccccc5)CC4)cc3)[nH]c2c1=O (stereo not given) | ≥ 1000 | 42 | 42 | ≥ 1000 | > 120 | 8.34 | > 1000 | > 120 | > 120 | 0 |  |  |  |  |  |  |  |
